Assay: Toxicity liver stage against HepG2, at 10uM
Format: cell-based
Set-up: test concentration 10 uM, cell line HepG2-A16-CD81EGFP
Conditions: human, HepG2-A16-CD81EGFP cells; read-out: INHIBITION
Procedure, shortened: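 Uninfected HepG2-A16-CD81EGFP cells, 3 × 10^3 per well, 1536-well, plated on prespotted compound at 10 μM final, parasite-free screening media added to match infected plates; puromycin 10 μM positive, DMSO 0.5% negative; run in parallel with 48 h PbLuc assay at 37 °C, 5% CO2; viability by CellTiter-Glo luminescence, normalized to controls.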

| SMILES | cytotoxicity at 10 µM [%] |
| --- | --- |
| Cc1cc2[nH]c(=O)c(=O)[nH]c2cc1S(=O)(=O)NC1CCC(C)CC1 (stereo not given) | -10.5 |
| Oc1ccc(N2CCN(Cc3cc4c(cc3Br)OCCO4)CC2)cc1 | 6.87 |
| CC(C)(C)c1c[nH]c([C@@H]2COCCN2C2CCC2)n1 | 5.99 |
| O=C(C1CCN(S(=O)(=O)N2CCCC2)CC1)N1CCC2(CC1)OCCO2 | -17.9 |
| CCN1Cc2cc(F)ccc2N(C(C)=O)CCC1=O | -4.78 |
| C=Cc1ccc(CSc2nc3c(c(=O)[nH]2)CN(CCC)CC3)cc1 | -4.68 |
| CN1CCCN(C(=O)c2nnn(-c3ccc(C(F)(F)F)cc3)n2)CC1 | -7.37 |
| CCS(=O)(=O)N1CCc2nc(N3CCCC3)nc(N(C)C)c2CC1 | 14.3 |
| O=C(CC1CC1)N1CCCn2c(nnc2Cn2cccc2)C1 | 10.7 |
| CC(C)CN1C[C@H]2CCN(C(=O)C3CCCO3)CC[C@H]2S1(=O)=O (stereo not given in full) | 19.3 |
| CC1CCN(c2ccc3c(-c4ncc(C(=O)O)s4)noc3c2)CC1 | 2.13 |
| CCc1nn2c(=N)c(C#N)n[nH]c2c1-c1ccc(OC)cc1 | -3.73 |
| CN(Cc1ccco1)C[C@H]1OC[C@@H]2CCN(Cc3nccs3)C[C@@H]21 | -5.9 |
| Cc1oncc1C(=O)N1CCC2(CC1)CC(c1ccccc1)C(=O)N2C (stereo not given) | -14.5 |
| CCc1noc(C2CCCCN2C(=O)c2cc(C)on2)n1 (stereo not given) | 5.67 |
| COc1cc(NCc2cccnc2)c(-c2nn[nH]n2)cc1OC | 7.88 |
| CCN1CCN(C(=O)C2CC(=O)N(c3cnn(C(C)C)c3)C2)CC1 (stereo not given) | 5.61 |
| CS(=O)(=O)N[C@@H]1CN(Cc2ccccc2)C[C@H]1O | -2.92 |
| CC(=O)N1CCC(c2ncc(C(=O)Nc3ccccc3)c(C)n2)CC1 | 5.91 |
| Fc1ccccc1CN1CCC[C@@H](Cn2nnc(-c3cccs3)n2)C1 | 4.77 |
| CCCC(=O)N1CCCCC1c1nc(N(C)C)ncc1-c1cc(C)no1 (stereo not given) | 4.94 |
| CCC(=O)N1CCCCC1c1nc(N(C)C)ncc1-c1cc(C)no1 (stereo not given) | 5.69 |

| SMILES | cytotoxicity at 10 µM [%] |
| --- | --- |
| O=C(c1ccc(-n2cccn2)nc1)N1CCC(c2ccn[nH]2)C1 (stereo not given) | -0.399 |
| CC(=O)N1CCN([C@@H]2CN(C(=O)c3ccccc3C)C[C@H]2O)CC1 | -3.79 |
| Cc1ccsc1CN(CCCO)Cc1nc2ccccc2[nH]1 | -21.3 |
| CN1CCNC(Cc2ccc(-c3ccccc3)cc2)C1=O (stereo not given) | -41.9 |
| Cc1n[nH]c(C)c1-c1cnc(CC2CCN(C(C)C)CC2)cn1 | 22.3 |
| CCN(Cc1ccncc1)CC1(O)CCN(C(=O)c2ccccc2C)C1 (stereo not given) | -22 |
| CC1CCN(CCNCc2cc(-c3ccccc3)cn3nnnc23)CC1 | -20.4 |
| CC(C)NC(=O)C1CCc2nnc(CNC(=O)c3ccc(Cl)cc3Cl)n21 (stereo not given) | 5.84 |
| COc1c(CNCCc2c[nH]c3ccccc23)c(C(C)C)nn1C | 3.41 |
| Cc1ccccc1CCCN1CCS(=O)(=O)CC1C (stereo not given) | 1.57 |
| CC(C)N1C(=O)CN(CCOCCO)CC1(C)C | 1.94 |
| Cc1ccccc1C(C)NC(=O)CN1CCN(Cc2ccc(Br)s2)CC1 (stereo not given) | 22.9 |
| CCc1nnc(CS(=O)(=O)c2ccc(C)c(C)c2)n1C | 0.617 |
| CC(C)NC(=O)CN(C)C(=O)c1csc(Cc2ccccc2F)n1 | 3.24 |
| Cc1cc(C)n(C2CCCN(C(=O)c3ccnc(N(C)C)c3)C2)n1 (stereo not given) | 1.9 |
| Cc1nnc(CN2CCCC2c2ccc3c(c2)OCCCO3)n1C (stereo not given) | 4.86 |
| CN(CCCOc1ccc(F)cc1)S(=O)(=O)c1cnn(C)c1 | -0.336 |
| Cc1cc(C(=O)NCC2CCCC2)c(C)n1-c1cccnc1 | 5.69 |
| CC(NCc1ccc(OCC(N)=O)cc1)c1ccc2c(c1)CCCC2 (stereo not given) | -0.699 |
| CSCC(CCO)Nc1cccc(C(F)(F)F)n1 (stereo not given) | 0.515 |
| Cc1[nH]ncc1CCCNC(=O)Nc1ccc(S(C)(=O)=O)nc1 | -3.71 |
| COc1ccc(NC(=O)COc2nn(C)c3nc(C)cc(C)c23)cn1 | -4.36 |

| SMILES | cytotoxicity at 10 µM [%] |
| --- | --- |
| Cc1nc(C)n(CC2CCCN2Cc2coc(-c3cccs3)n2)n1 (stereo not given) | -9.61 |
| Cc1cnc(C(NC(=O)NCC2(CO)CC2)C2CC2)s1 (stereo not given) | 1.8 |
| CCN1CCCC1CN(CCN(C)C)S(=O)(=O)c1ccccc1C#N (stereo not given) | -8.58 |
| COc1ccnc(N2CCN(C(C)c3nc(C)no3)CC2)n1 (stereo not given) | -1.33 |
| CC(C)(C)OC(=O)N1CCC[C@H](NCC2=CCCOC2)C1 | -6.93 |
| Cc1nn(C)c(C)c1OCC(=O)N1CCCC1 | -10.9 |
| COCCn1cc(NC(=O)NCC2CCN(c3ccccc3)C2)cn1 (stereo not given) | 2.21 |
| CC(C)N1CCC(Nc2ccn(C)n2)C1=O (stereo not given) | -0.794 |
| CC(C)(C)CC(=O)NCC(=O)Nc1ccn(CCCn2ccnc2)n1 | 10.6 |
| Cc1ccc(N2CCCN(C(=O)c3n[nH]c4c3CCC4)CC2)nn1 | 3.81 |
| CCCN(CCC)C(=O)CN(C)Cc1cnc(C)s1 | 20.9 |
| c1ccc(CCN2CC(n3cccn3)C2)nc1 | -0.2 |
| CN(C(=O)CCc1nc(C2CC2)no1)c1cc(C#N)c2ccccc2n1 | 0.55 |
| COCCCn1ccc(NS(=O)(=O)c2cc(F)c(C)cc2F)n1 | 19.1 |
| CN(C)C1CCN(C(=O)NCc2ccc(Cn3cncn3)cc2)CC1 | -3.6 |
| Cc1ccc(NC(=O)Cn2cc(I)cn2)cc1 | 9.06 |
| CN(C)C(=O)CNC(=O)Nc1cccc(Cl)c1SC(F)F | 1.31 |
| NS(=O)(=O)N1CCc2ccc(NC(=O)Cc3ccc(F)cc3)cc21 | -9.06 |
| O=C(c1ccoc1)N1Cc2cnn(CC3CC3)c2C(COCC2CC2)C1 (stereo not given) | -6.98 |
| O=C([C@@H]1CCS(=O)(=O)[C@@H]2CN(c3ncccn3)C[C@@H]21)N1CCOCC1 | -100 |
| Cc1nc(C)c2c(n1)CCN(C(=O)C1(C#N)CC1)CC2 | -102 |
| CS(=O)(=O)NC[C@]12COC[C@H]1CN(C(=O)C1CC=CC1)C2 | -105 |

| SMILES | cytotoxicity at 10 µM [%] |
| --- | --- |
| O=C(c1cccs1)N1CCC2(CC1)CN(c1ccsc1)C(=O)CO2 | -70.5 |
| Cc1cccc2[nH]c(COCC(=O)N3CCCn4cncc4C3)nc12 | 2.03 |
| CCCn1ncc(CN(Cc2cccnc2)Cc2ccsc2)c1C | 13.1 |
| CC(C)(C)c1ccc(-n2ncc3c2CCCC3N)cc1 (stereo not given) | -0.711 |
| O=C(CCCn1ccnc1)N[C@H]1CN(C2CCCC2)C[C@@H]1C1CC1 | 7.69 |
| CCCn1ccnc1CN1CCC(Oc2ccc(Cl)cc2)(C(=O)O)CC1 | 3.47 |
| Cc1cncc(NC(=O)c2ccc(CN3CCCC(C(N)=O)C3)cc2)c1 (stereo not given) | 0.86 |
| CC(=O)N1CCCN(C(C(=O)O)c2cccc(C)c2C)CC1 (stereo not given) | -2.75 |
| Cc1n[nH]cc1C(=O)NCc1cccnc1N1CCc2ccccc2C1 | 8.81 |
| Nc1nc2c(c(NCC(c3cccnc3)N3CCOCC3)n1)CCNC2 (stereo not given) | 9.03 |
| Cc1cc(CC(C)NC2CCSCC2)[nH]n1 (stereo not given) | 1.08 |
| CCc1cc(C(=O)N2CCCn3nc(CCC(=O)O)cc3C2)cs1 | -3.32 |
| Cc1cc(F)ccc1OC1(C(=O)O)CCN(Cc2c[nH]cn2)CC1 | 1.18 |
| CCOc1ccc(-c2ccnc(C3CC3)n2)cc1C(=O)O | -0.173 |
| Cn1ncc2c(N3CC(N4CCCCC4)C3)nc(-c3ccncc3)nc21 | 5.18 |
| O=C1N(CCO)CCCC12CCN(Cc1noc(C3CCCC3)n1)C2 (stereo not given) | -0.973 |
| COc1cccc(S(=O)(=O)N2CCCCC2CCN2CCOCC2)c1 (stereo not given) | -5.31 |
| CN(Cc1cc[nH]n1)C(=O)c1ccc2c(c1)nc(N1CC[C@H](O)C1)n2C | 4.43 |
| COc1ccc2c(c1)C(C(=O)N(C)CCCc1nccn1C)CC(=O)N2 (stereo not given) | -56 |
| Cc1ccc(-c2ccc(Cl)nn2)cc1S(N)(=O)=O | -12.3 |
| Cc1ncccc1O[C@H]1CCN(C(=O)c2cccs2)CC[C@@H]1O | 0.719 |
| O=C(c1ccc(F)cc1F)N1C[C@@H](O)[C@H](N2CCOCC2)C1 | -1.37 |

| SMILES | cytotoxicity at 10 µM [%] |
| --- | --- |
| O=C1NCCN1C1CCN(CCOc2ccccc2Cl)CC1 | -6.69 |
| CCS(=O)(=O)NCCCNCc1c(C)nn(C)c1N(C)C | -9.66 |
| CCC(C)NC(=O)CCNC(=O)Nc1ccc(-n2cncn2)c(F)c1 (stereo not given) | -0.22 |
| CC(C)(O)CN1CCN(C(=O)COCc2ccccc2Cl)CC1 | -4.72 |
| CNS(=O)(=O)Cc1ccc(CNC(=O)c2cccc(C)n2)cc1 | -3.79 |
| CC(=O)N(C)c1nc(CN2CCCCC2Cn2cncn2)cs1 (stereo not given) | -5.79 |
| Cc1ccc(C(=O)NS(=O)(=O)c2cccc3cnccc23)c(=O)[nH]1 | -8.16 |
| O=C(NCC1CCOC1)Nc1ccc(OCC(F)(F)F)nc1 (stereo not given) | -5.41 |
| CCc1nc2n(n1)CC(NCC(=O)Nc1ccc(Cl)cn1)CC2 (stereo not given) | -10.3 |
| CCc1[nH]ncc1C(=O)N1CCCC(n2cccn2)C1 (stereo not given) | 4.62 |
| Cc1cnn(CC2CCCN2C(=O)c2cc(Cl)ccc2F)c1 (stereo not given) | -5.82 |
| c1cnn(CC2CN(CC3CCCC3)CCO2)c1 (stereo not given) | -2.55 |
| CC(C)COC(C)C(=O)NCc1cc(F)cc(F)c1 (stereo not given) | 3.37 |
| COCC1COCCC12CCN(Cc1nccs1)CC2 (stereo not given) | 2.31 |
| Cc1occc1C(=O)N1CCC[C@]2(C[C@@H](OCc3ccccn3)CO2)C1 | -72.4 |
| Cc1noc(C)c1CN1CCN(Cc2cccnc2)c2ncccc2C1 | -67.1 |
| O=C(NCc1cnc2n1CCN(Cc1nccs1)C2)c1ccno1 | -104 |
| O=C1CCC2(CCCN(CCc3ccccc3)C2)N1Cc1cccnc1 (stereo not given) | 4.05 |
| CCC(C)N1Cc2c(C(=O)N3CCCC3)nn(C)c2C1 (stereo not given) | -5.03 |
| c1ccc(CN2CC[C@@H]3O[C@@H](COCC4CCOCC4)CC[C@@H]32)nc1 | -1.98 |
| O=C(C1CCOCC1)N1C[C@@H]2CN(Cc3ccsc3)CCO[C@@H]2C1 | -77.5 |
| COCCN1CCc2ncnc(NC(C)C)c2CC1 | 2.13 |

Reference: ChEMBL document CHEMBL4513216, “Probing the Open Global Health Chemical Diversity Library for Multistage-Active Starting Points for Next-Generation Antimalarials” (ACS Infect Dis, 2020)
